According to paper PMC8892239 (EFSA Journal, 2022):
≈ marks a conversion by molar mass, not a printed value. Like-named read-outs stand apart in the source and are kept apart here.

Columns and labels:
Daphnia magna [1] = test: 21-day semi-static reproduction test; type: in vivo
[2] = Assessment of secondary poisoning
[3] = tested on: Skeletonema pseudocostatum; test: Marine algal growth inhibition test, ISO 10253:2016; type: in vivo; details: read-out: ErC50
Outline: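 Test concentrations were measured analytically at 0 and 72 h. Endpoints were expressed on the geometric mean of the measured concentrations. An EC50 was also predicted from the initially measured concentrations.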

Eisenia andrei = test: Earthworm reproduction test, OECD 222; type: in vivo; details: 56 days, nominal
Outline: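 GLP 56-day Eisenia andrei test per OECD 222. Eight nominal soil levels were used: 16, 29, 53, 95, 171, 309, 556 and 1,000 mg/kg soil DW. A solvent control was included. Four replicates per treatment, eight for the solvent control, 10 worms per replicate. Reproduction, mortality and growth were scored.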

terrestrial plants = test: Seedling emergence and seedling growth test, OECD 208, three plant species; type: in vivo, Avena sativa, Brassica napus, Pisum sativum
Outline: (§1)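 Soil was spiked with the test compound; measured concentrations were checked against nominal. From 50% emergence in controls, emergence, survival and visible phytotoxicity were recorded weekly for 21 days. At the end, emergence, survival, shoot fresh weight and visible damage were recorded. Effect concentrations were derived from dose–response curves.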

Daphnia magna [4] = test: 48-h semi-static acute toxicity test, OECD 202; type: in vivo; details: read-out: 48h EC50 (immobilization)
[5] = Residues of EQ and EQDM in fish flesh; type: in vivo; details: Atlantic salmon, oral, 50 mg EQ/kg feed
Outline: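 Flesh was sampled from 15 fish per group after 90 days of feeding. The parent compound and its dimer were quantified by HPLC with fluorescence detection.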

[6] = ref EFSA, 2010, cited from earlier work
[7] = ref EFSA FEEDAP Panel, 2015; cited from earlier work
Risk characterisation = test: Risk characterisation
Outline: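 For each compartment, a PNEC was derived by dividing the NOEC (or EC10 where indicated) by an assessment factor. Risk was expressed as the PEC/PNEC ratio.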

[8] = at 25°C; ref EFSA, 2010; cited from earlier work
[9] = Metabolism of 14C-EQ in liver slices; type: in vitro ADME, rat, laying hen and goat; details: 10 and 100 µM, 37°C, 2 h
[10] = tested on: Pacific oyster Crassostrea gigas; test: 24-h embryo-larval developmental test; type: in vivo; details: initially measured concentrations
[11] = Residues of EQ and metabolites/TPs in piglet tissues; type: in vivo; details: piglets
[12] = Forced degradation of EQ in compound feed; type: physicochemical
Beagle dogs = details: ref EFSA FEEDAP Panel, 2015, cited from earlier work
male BALB/c mice = test: Subchronic; type: in vivo, mouse; details: EQ 5,000 mg/kg feed, after 10 days, mice refused their feed
Outline: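 Groups of 10 BALB/c mice were fed the dimer for 90 days. Nominal levels were 0, 0.1, 1, 100, 1,000, 3,000 and 5,000 mg/kg feed, equal to 0, 0.015, 0.081, 10, 99, 286 and 518 mg/kg bw per day. A parent-compound group started at 5,000 mg/kg feed, was reduced to 1,000 mg/kg feed and was later excluded. BMD modelling used a 10% (or 20%) benchmark response.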

[13] = Residues of EQ and metabolites/TPs in laying hen tissues and eggs; type: in vivo, laying hens; details: liquid egg, control (0 mg EQ/kg feed); LOQ 2 µg/kg whole egg
Outline: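 Liver, kidney, muscle and skin/fat were taken from eight hens per group after 56 days of feeding. Twelve eggs per treatment were collected: four per day on three consecutive days at the end of the study. EQ, EQDM, EQI, DHEQ, DEQ and metabolites A–C were measured. LOQs: EQ 0.5 (muscle) to 2 (other tissues) µg/kg; EQDM 0.5–1 µg/kg; EQI 1.5 µg/kg; DHEQ 0.5 µg/kg; whole egg 2 µg/kg per analyte.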

[14] = at 22°C; ref EFSA, 2010; cited from earlier work
Avena sativa (oat) = test: Seedling emergence and seedling growth test, OECD 208; type: in vivo
Outline: as §1

[15] = Oxygen bomb method, feed for chickens for fattening; details: for induction period: basal feed 7 h
Chironomus riparius = test: Water-sediment test with spiked sediment, OECD 218, 28 days; type: in vivo; details: nominal
Outline: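 GLP static 28-day Chironomus riparius water–sediment test per OECD 218. The sediment was spiked at 62.5, 125, 250, 500 and 1,000 mg/kg sediment DW (nominal).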

cattle for fattening = test: Tolerance study in cattle for fattening; type: in vivo, male Holstein calves
[16] = control feed (0 mg EQ/kg), 42 days, mean ± SD, LOQs as above

CCOc1ccc2c(c1)C(C)=CC(C)(C)N2 [EQ, 6‐ethoxy‐1,2‐dihydro‐2,2,4‐trimethylquinoline]
EC10 (Daphnia magna [1]; as used in risk characterisation): 0.06 µg/mL (≈ 0.276 µM) | 21-day EC10 (number of offspring per introduced and survived parent) (Daphnia magna [1]; nominal concentrations, 95% confidence interval 46.9–76.0): 0.0597 µg/mL | PECfish/PNECoral [2]: 1 | NECoral ([2]; from NOEC 80 mg/kg feed, assessment factor of 90): 0.89 mg/kg | PECfish/PNECoral ([2]; listed as Ethoxyquin): 1.0 | EC50 [3]: 3.3 µg/mL (≈ 15.2 µM) | LC50 (mortality) (Eisenia andrei): 693 mg test item/kg soil DW | NOEC for biomass (Eisenia andrei): ≥ 556 mg test item/kg soil DW | NOEC for mortality (Eisenia andrei): 556 mg test item/kg soil DW | NOEC for reproduction (Eisenia andrei): 171 mg test item/kg soil DW | concentration with statistically significant effects on shoot fresh weight (terrestrial plants; all species tested): 111 mg test item/kg soil DW | EC10 (terrestrial plants; lowest calculated, 21 days): 55.8 mg test item/kg soil DW | lowest calculated EC50 (terrestrial plants; shoot fresh weight, 21 days): 155 mg test item/kg soil DW | EC50 (Daphnia magna [4]): 2.48 µg/mL (≈ 11.4 µM) | concentration at 90 days [5]: 40 ng/g | Octanol/water partition coefficient (log Kow 25°C) ([6]; pH 5): 3.18 | Octanol/water partition coefficient (log Kow 25°C) ([6]; pH 7): 3.39 | Octanol/water partition coefficient (log Kow 25°C) ([6]; pH 9): 3.19 | conclusion on toxicological profile [7]: not genotoxic, carcinogenic, and does not cause developmental toxicity in the offspring | PEC/PNEC, fish farmed in land-based systems (Risk characterisation): 0.10 | PEC/PNEC, freshwater sediment (Risk characterisation): 0.02 | PEC/PNEC, marine sediment (Risk characterisation): 1,550 | PEC/PNEC, terrestrial compartment (earthworm) (Risk characterisation): 0.03 | PNEC, freshwater sediment (Risk characterisation; AF 10): 12,500 μg/kg | PNEC, terrestrial compartment (earthworm) (Risk characterisation; AF 10): 17,100 μg/kg | PNEC, freshwater compartment (Risk characterisation; AF 50): 1.2 µg/L | PEC/PNEC, freshwater compartment (Risk characterisation; EQ used in terrestrial animals): 5 | PNECsed, marine sediment (Risk characterisation; equilibrium partitioning approach, AF 1,000): 70.8 µg/kg | Vapour pressure [8]: 3.46 × 10^–2 at 25 °C Pa | extent of metabolism [9]: metabolised extensively | number of metabolites identified ([9]; irrespective of origin): 17 | 24-h NOEC (development) [10]: 2.9 mg/L | residue in kidney ([11]; control feed (0 mg EQ/kg), 42 days, mean ± SD, LOQs 1.5 to 2 µg EQ, EQDM, metabolite A/kg, 0.5 µg EQI/kg): ˂ LOQ^( ^b ^) | residue in muscle [11, 16]: ˂ LOQ | residue in subcutaneous fat [11, 16]: ˂ LOQ | residue in muscle ([11]; feed with 50 mg EQ/kg for 42 days, LOQs 1.5 to 2 µg EQ, EQDM, metabolite A/kg, 0.5 µg EQI/kg): ˂ LOQ | share of the lost EQ identified as DMEQ, EQI and EQDM ([12]; H2O2): around 56% | EQ oxidised ([12]; H2O2, after 4 h): 83% | EQ oxidised ([12]; H2O2, spontaneously): 75% | lowest NOAEL (Beagle dogs; dogs, based on hepatocellular necrosis): 2 mg/kg bw per day | maximum potentially safe concentration in feeds for dogs (Beagle dogs): 11 mg/kg complete feed | loss of initial body weight (male BALB/c mice): 11% | residue in eggs [13]: ˂ LOQ^( ^d ^) | Dissociation constant [14]: 4.56 at 22 °C | EC50, shoot fresh weight (Avena sativa (oat); 21 days): 242.2 mg/kg | effects on seedling emergence and survival of emerged seedlings (Avena sativa (oat); up to 1,000 mg test item/kg soil DW): No adverse effects | induction period ([15]; 25 mg ethoxyquin/kg feed): 7.6 h | protection factor ([15]; 50 mg ethoxyquin/kg feed): 1.46 | induction period ([15]; 50 mg ethoxyquin/kg feed): 9.9 h | EC10 development rate (Chironomus riparius): > 250 mg/kg sediment DW | NOEC development rate (Chironomus riparius): 125 mg/kg sediment DW | NOEC emergence rate (Chironomus riparius): 250 mg/kg sediment DW | margin of safety (cattle for fattening; 50 mg ethoxyquin/kg feed): 10 | gamma-glutamyl transpeptidase (cattle for fattening; 1× (50 mg/kg feed), 42 days): 22.4 µ/L | platelet count (cattle for fattening; 1× (50 mg/kg feed), 42 days): 452000 µL⁻¹ | platelet count (cattle for fattening; 3× (150 mg/kg feed), 42 days): 394000 µL⁻¹ | platelet count (cattle for fattening; 10× (500 mg/kg feed), 42 days, p = 0.01 to the control): 264000 µL⁻¹
